Assay outcomes deposited in PubChem BioAssay by several laboratories.
This is a sample that favours compounds with a hit; in the whole collection about 2.1% have one here.
EBNA-1 inh – EBNA-1 DNA-binding inhibitors, primary screen, biochemical, fluorescence polarization. 0.34% of 300,000 active. inhibition, % at 14.8 µM; in the data active = inhibition above about 28%
NS3 helicase inh – inhibitors of HCV NS3 helicase, primary screen, biochemical, Cy5 molecular beacon fluorescence; NS3 helicase DNA unwinding; inhibition, % at 10.9 µM; 0.56% of 290,000 active;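 active = inhibition above the mean of all tested compounds plus 3 SD, set per campaign, cut at about 35% in these data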;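 note: 0% = DMSO wells and 100% = thioflavine S control wells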
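Control set: DMSO versus 110 µM thioflavine S; Material: NS3 helicase fragment of HCV; Measured by: Cy5 fluorescence at 0 and 60 min, beacon hairpin quenching; Read-out basis: percent inhibition from t60/t0 fluorescence ratio; Times: reaction time 60 min, 25 °C; Repeats: single replicate; Compound dosing: single dose, 10.9 µM nominal final, DMSO 0.8% final.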
MLLE-PAM2 inh – inhibitors of PABP1 MLLE–PAM2 peptide binding, primary screen, biochemical, fluorescence polarization, FITC-PAM2, GST-MLLE; Polyadenylate-binding protein 1 (Homo sapiens), P11940; inhibition, % at 20 µM; 0.36% of 360,000 active; AID 588489, 2011; in the data active = inhibition above about 35%, passing the limit was not always enough;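 note: plate controls were DMSO wells with GST-MLLE for no effect and wells lacking GST-MLLE protein for full effect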
eIF4H inh – human eIF4H binding inhibitors, primary screen, translation initiation inhibitor project, biochemical, uHTS, fluorescence polarization | Eukaryotic translation initiation factor 4H (Homo sapiens), Q15056 | eIF4H fluorescence polarization binding assay | inhibition, % at 35 µM | 0.94% of 290,000 active | AID 2012, 2009;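 note: calls also rest on retests at 20 µM and on dose response follow-up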
ZTA DNA inh – blocks Epstein-Barr virus ZTA, an EBNA-1 counter-screen; P03206; ZTA-DNA binding, fluorescence polarization; inhibition, % at 11 µM; 0.15% of 320,000 active; AID 2234; in the data active = inhibition above about 33%
Target sequence (P03206 whole entry, looked up): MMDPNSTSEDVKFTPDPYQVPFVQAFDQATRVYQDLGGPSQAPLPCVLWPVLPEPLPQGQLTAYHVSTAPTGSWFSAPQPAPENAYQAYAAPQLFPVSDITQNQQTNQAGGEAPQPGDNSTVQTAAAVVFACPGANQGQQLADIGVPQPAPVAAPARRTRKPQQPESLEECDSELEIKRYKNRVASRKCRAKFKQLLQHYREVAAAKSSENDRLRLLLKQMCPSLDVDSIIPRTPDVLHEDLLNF
PABP polyA inh – PABP poly(A) RNA binding inhibitors, primary screen, biochemical, fluorescence polarization, uHTS; inhibition, % at 35 µM; 1% of 290,000 active;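 note: calls also rest on retests at 20 µM and on dose response follow-up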
EBNA-1 confirm – EBNA-1 DNA-binding inhibitors, retest, confirmation, biochemical, fluorescence polarization, triplicate; shares compounds with EBNA-1 inh; Recombinant EBNA-1 DBD, Cy5-DNA fluorescence polarization; inhibition, % at 14.8 µM; 35% of 830 active;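 active = mean inhibition across replicates above a set limit taken from the earlier primary screen, cut at about 28% in these data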;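 note: plate controls were EBNA-1 protein with DMSO for no effect and wells lacking EBNA-1 for full effect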
ZTA DNA inh trip – EBV Zta DNA binding inhibitors, counter-screen for EBNA-1 inhibitor project, biochemical, fluorescence polarization, triplicate | shares compounds with EBNA-1 inh | Zta-ZRE DNA binding, Cy5 fluorescence polarization | inhibition, % at 11.1 µM | 830 tested, under 10 active;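 active = mean inhibition over triplicates above a set limit taken from the primary EBNA-1 screen, cut at about 37% in these data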;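 note: purified full length Zta protein with Cy5 labeled ZRE DNA probe; 0% = Zta with DMSO and 100% = wells lacking Zta protein; inhibitors lower polarization by freeing the labeled DNA probe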
Numbers without * were called inactive; . = no result shown. Unless noted, the rule behind the calls is not given here.

SMILES	EBNA-1 inh	NS3 helicase inh	MLLE-PAM2 inh	eIF4H inh	ZTA DNA inh	PABP polyA inh	EBNA-1 confirm	ZTA DNA inh trip
Oc1cccc(/C=N/N(Cc2ccccc2)c2ccccc2)c1	-3.0	-15.7	-4.3	1.4	-6.5	11.3	.	.
Cc1ccc2nc3c(c(C(=O)OC4CCOC4=O)c2c1)CCCC3 (configuration not stated)	29.5*	8.8	-5.0	-13.1	-0.5	-8.4	6.3	5.5
O=C(O)CCC(=O)c1ccc2c(c1)CCCC2	-3.4	-6.1	7.5	-6.5	1.1	5.0	.	.
CCOC(=O)Cc1csc(NC(=O)COc2c(C)cccc2C)n1	7.0	-4.5	-9.2	-3.0	-16.4	-1.1	.	.
Cc1oc(-c2ccccc2)nc1C(=O)Nc1nccs1	51.8*	1.6	1.6	-4.9	11.3	1.8	0.2	-0.1
O=C(CSc1nc2ccccc2n1CCc1ccccc1)N1CCOCC1	4.8	13.2	-7.2	-5.4	-7.4	9.1	.	.
Cc1ccc(S(=O)(=O)N(CC(=O)N/N=C\c2cccs2)c2cccc3cccnc23)cc1	32.5*	6.0	13.0	8.0	-4.8	-10.7	28.3*	-4.4
CCS(=O)(=O)C1=NN2C(=N)/C(=C\c3ccc(OC(=O)c4ccco4)c(Br)c3)C(=O)N=C2S1	1.2	-9.1	.	-6.0	-0.9	7.9	.	.
Cc1cc(C(=O)CSc2nnnn2-c2ccccc2)c(C)n1CC1CCCO1 (configuration not stated)	151.3*	8.2	-78.5	12.9	-0.3	39.3	92.8*	2.3
C/C(=N\NC(=O)c1c(Br)c(C)nn1C)c1ccc(NC(=O)c2ccoc2C)cc1	62.5*	3.7	-0.5	-10.5	9.1	-7.9	72.4*	8.9
C=CCn1c(=NC(=O)C2COc3ccccc3O2)sc2cc(S(N)(=O)=O)ccc21 (configuration not stated)	31.5*	6.0	-0.3	5.6	7.8	-0.3	10.8	-9.6
NS(=O)(=O)c1ccc(CCNC(=O)C2CCC(CNS(=O)(=O)c3ccc(Br)s3)CC2)cc1 (configuration not stated)	59.5*	0.8	4.6	-15.6	-13.1	-4.7	24.1	-5.9
O=C1COc2ccc(C(=O)COC(=O)c3cc(S(=O)(=O)NCc4ccccc4)ccc3O)cc2N1	31.3*	-2.2	-7.0	1.2	6.3	-2.2	4.7	-4.2
O=C(Cc1ccc([N+](=O)[O-])cc1)OCc1c(F)cccc1Cl	0.5	0.8	-2.2	-12.3	0.5	-4.3	.	.
O=C(CN1CCCC1)N1CCCc2ccccc21	-18.5	-1.7	-4.8	9.8	4.1	-3.9	.	.
O=C(Nc1cccc(-c2nnc(-c3ccccc3)o2)c1)C1CCCCC1	75.5*	-0.8	-1.9	0.1	10.8	-1.9	106.9*	-5.0
Cc1ccc(NC(=S)NC(=O)c2ccc(F)cc2)cc1S(=O)(=O)Nc1ccccc1Cl	27.8*	4.6	31.4	-0.7	4.7	-1.3	-6.8	-13.4
CCOC(=O)C1=C(C)Nc2nc(SCC)nn2C1c1ccc(OC)cc1 (configuration not stated)	32.5*	-5.2	14.2	4.0	1.8	-3.7	6.2	2.3
O=C1N=C(N2CCCCC2)S/C1=C\c1cn[nH]c1-c1ccccc1	90.8*	3.8	5.5	-3.1	13.7	4.3	14.8	0.1
C=CCn1c(Cc2ccccc2)n[nH]c1=S	2.7	-9.7	-20.6	1.8	-2.1	0.8	.	.
O=C(CSc1nnc(-c2ccc(O)cc2)o1)Nc1ccc2c(c1)OCCO2	33.6*	2.9	-10.0	-5.3	-7.3	-3.6	11.7	9.4
CCOc1ccc(C(=O)NC(=S)Nc2ccc(N3CCC(C)CC3)cc2)cc1[N+](=O)[O-]	.	2.3	15.7	-9.7	.	-3.8	.	.
O=C(CCc1nnc(C2CCCCC2)o1)N1CCN(c2ccccc2F)CC1	-4.2	-7.9	-3.5	-5.6	-6.4	-6.2	.	.
COc1cccc(/C=N/NC(=O)c2ccc(CN3c4cccc5cccc(c45)S3(=O)=O)cc2)c1	29.6*	-18.2	1.8	-4.7	-3.0	-2.4	17.4	2.4
COc1cc(NC(=O)c2ccc(C)c([N+](=O)[O-])c2)ccc1NC(=O)c1ccco1	51.0*	3.5	.	-3.7	-11.6	1.4	14.3	-6.2
SMILES	EBNA-1 inh	NS3 helicase inh	MLLE-PAM2 inh	eIF4H inh	ZTA DNA inh	PABP polyA inh	EBNA-1 confirm	ZTA DNA inh trip
CC(=O)C(Cc1ccccc1)NC(=O)COc1ccc2c(c1)OCO2 (configuration not stated)	.	.	-5.0	.	.	.	.	.
CCOC(=O)Cc1csc(NC(=O)CSc2nc(N)c3c(C)c(C)sc3n2)n1	168.8*	-6.7	11.5	-9.5	3.4	-1.8	7.4	4.8
O=C(NCCCCCCNC(=O)c1ccc(Br)s1)c1ccc(Br)s1	53.1*	8.7	-2.0	-11.1	9.6	-11.8	26.2	6.9
CCN(CC)S(=O)(=O)c1cccc(NC(=O)c2ccccc2Br)c1	1.2	-10.3	7.6	3.4	-3.2	3.5	.	.
NS(=O)(=O)c1ccc(CCNC(=O)c2cc(-c3ccccn3)nc3ccc(Br)cc23)cc1	42.8*	5.4	-7.6	9.0	-1.1	24.4	35.9*	3.0
N#C/C(=C\c1cn(Cc2ccccc2F)c2ccccc12)C(=O)NCc1ccco1	62.2*	-5.9	-3.1	3.9	6.1	14.0	57.4*	-5.7
C=CCOC(=O)C1=C(C)NC(C)=C(C(=O)OCC=C)C1c1cn(-c2ccccc2)nc1-c1ccco1	53.3*	8.7	13.1	11.3	5.0	1.9	21.9	8.7
FC(F)(F)c1nnc2ccc(NCn3nnc4ccccc43)nn12	0.0	-3.2	-15.0	15.0	-9.5	-10.4	.	.
CC(=O)n1cc(CO)c2ccccc21	2.8	-6.1	-2.6	-6.3	4.4	-3.1	.	.
CCOC(=O)COc1cccc2c(=O)n(CC(=O)N3CCc4ccccc43)ccc12	36.4*	1.9	9.1	-1.1	9.4	10.4	17.2	0.6
